This is an account of results in ChEMBL document CHEMBL3526015, “Metabolism of the c-Fos/activator protein-1 inhibitor T-5224 by multiple human UDP-glucuronosyltransferase isoforms” (Drug Metab Dispos, 2011).

For data set [1], the target named is T1, UDP-glucuronosyltransferase 1A8 (Homo sapiens, UniProt Q9HAW9).
T1 sequence (Q9HAW9 whole entry): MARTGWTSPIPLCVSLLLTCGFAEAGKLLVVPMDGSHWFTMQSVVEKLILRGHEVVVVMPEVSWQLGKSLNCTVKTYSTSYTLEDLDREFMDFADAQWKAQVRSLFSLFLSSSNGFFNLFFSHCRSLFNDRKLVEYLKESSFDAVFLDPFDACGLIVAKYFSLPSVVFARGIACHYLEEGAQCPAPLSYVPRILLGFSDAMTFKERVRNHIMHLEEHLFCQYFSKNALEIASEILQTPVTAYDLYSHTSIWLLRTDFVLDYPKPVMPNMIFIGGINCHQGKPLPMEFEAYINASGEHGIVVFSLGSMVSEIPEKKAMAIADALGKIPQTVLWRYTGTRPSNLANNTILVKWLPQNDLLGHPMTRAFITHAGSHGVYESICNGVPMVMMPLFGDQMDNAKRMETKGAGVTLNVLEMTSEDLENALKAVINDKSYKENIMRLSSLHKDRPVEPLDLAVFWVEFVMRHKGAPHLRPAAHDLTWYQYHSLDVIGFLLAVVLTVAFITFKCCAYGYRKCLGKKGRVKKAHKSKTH
As to the kind of experiment: Drug metabolism assessed as human UGT1A8-mediated T-5224 hydroxyl O-glucuronide formation at 5 to 50 uM after 60 mins in presence of UDP-glucuronic acid by HPLC method. Conditions: recombinant enzyme, 1 h. Type of data set: ADME.

The nature of data set [2]: Drug metabolism in pooled human intestinal microsomes assessed as T-5224 acyl O-glucuronide formation at 10 uM after 10 mins by HPLC method. The data set is classed as ADME, Intestine, Microsome. A digest of the protocol:
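T-5224 at 10 μM incubated for 10 min at 37°C with UDPGA (2 mM) in pooled liver (0.5 mg protein/mL) or intestinal (0.25 mg protein/mL) microsomes. Buffer was 50 mM Tris-HCl pH 7.5 with 8 mM MgCl2 and alamethicin, after 5 min preincubation. Stopped with acetonitrile; glucuronides quantified by HPLC at 290 nm.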

A short description of data set [3]: Drug metabolism in human intestinal microsomes assessed as Vmax/Km ratio for T-5224 acyl O-glucuronide formation per mg protein after 10 to 60 mins by HPLC method. Type of data set: ADME, Intestine, Microsome. The procedure, abridged:
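Pooled liver microsomes (0.5 mg/mL) were incubated 10 min. Pooled intestinal microsomes (0.25 mg/mL) ran 10 min at T-5224 10–50 μM and 20 min at 1–5 μM. Buffer was 50 mM Tris-HCl pH 7.5 with 8 mM MgCl2, alamethicin and 2 mM UDPGA, at 37°C, in triplicate. Glucuronides G2/G3 were read by HPLC at 290 nm and fitted for Vmax/Km.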

For data set [4], the target named is T2, UDP-glucuronosyltransferase 1A1 (Homo sapiens, UniProt P22309).
T2 sequence (P22309 whole entry): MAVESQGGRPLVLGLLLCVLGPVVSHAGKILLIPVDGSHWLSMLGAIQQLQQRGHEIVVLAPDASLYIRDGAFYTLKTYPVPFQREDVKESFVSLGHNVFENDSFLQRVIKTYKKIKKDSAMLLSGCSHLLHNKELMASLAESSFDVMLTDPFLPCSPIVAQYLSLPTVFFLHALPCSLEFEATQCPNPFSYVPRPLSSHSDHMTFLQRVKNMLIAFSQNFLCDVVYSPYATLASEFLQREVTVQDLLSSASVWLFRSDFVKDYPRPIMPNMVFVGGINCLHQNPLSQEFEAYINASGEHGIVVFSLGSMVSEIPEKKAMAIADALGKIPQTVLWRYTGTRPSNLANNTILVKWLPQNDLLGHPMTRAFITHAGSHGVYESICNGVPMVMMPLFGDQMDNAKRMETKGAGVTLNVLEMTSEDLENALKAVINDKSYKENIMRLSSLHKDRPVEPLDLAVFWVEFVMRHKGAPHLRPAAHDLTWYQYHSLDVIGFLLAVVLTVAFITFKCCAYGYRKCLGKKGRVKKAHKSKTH
As to the kind of experiment: Drug metabolism assessed as human UGT1A1-mediated T-5224 hydroxyl O-glucuronide formation at 5 to 50 uM after 60 mins in presence of UDP-glucuronic acid by HPLC method. Type of data set: ADME. The following applies: recombinant enzyme, 1 h.

For another data set, the target named is T3, Cytochrome P450 2B6 (Homo sapiens, UniProt P20813).
T3 sequence (P20813 whole entry): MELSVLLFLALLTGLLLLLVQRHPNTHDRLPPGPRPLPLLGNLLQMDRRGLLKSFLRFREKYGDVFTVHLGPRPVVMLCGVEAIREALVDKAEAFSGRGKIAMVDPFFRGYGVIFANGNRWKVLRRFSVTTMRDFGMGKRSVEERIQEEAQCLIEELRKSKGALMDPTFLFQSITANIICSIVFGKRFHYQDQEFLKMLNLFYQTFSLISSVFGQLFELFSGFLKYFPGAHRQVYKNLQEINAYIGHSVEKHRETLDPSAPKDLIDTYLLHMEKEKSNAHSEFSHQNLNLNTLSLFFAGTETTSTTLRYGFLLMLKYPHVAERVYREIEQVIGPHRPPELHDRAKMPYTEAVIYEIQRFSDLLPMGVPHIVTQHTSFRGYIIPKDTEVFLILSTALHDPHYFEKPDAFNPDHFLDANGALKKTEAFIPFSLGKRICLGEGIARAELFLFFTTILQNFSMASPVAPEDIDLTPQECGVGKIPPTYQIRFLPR
As to the kind of experiment: Drug metabolism assessed as human CYP2B6-mediated metabolite formation at 2 uM after 30 mins by HPLC method. Type of data set: ADME. The following applies: recombinant enzyme, 0.5 h. The procedure, abridged: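 Each recombinant human P450 was used at 50 pmol/mL with an NADPH-generating system and 2 μM 14C-T-5224 (0.5% DMSO final). Buffer was 100 mM Tris-HCl pH 7.5, except 100 mM potassium phosphate pH 7.4 for CYP2A6 and CYP2C9*1. Incubation ran 30 min at 37°C and was stopped with acetonitrile/methanol. Radioactive metabolite peaks were detected by C18 HPLC.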

The target in data set [5] is T4, UDP-glucuronosyltransferase 1A3 (Homo sapiens, UniProt P35503).
T4 sequence (P35503 whole entry): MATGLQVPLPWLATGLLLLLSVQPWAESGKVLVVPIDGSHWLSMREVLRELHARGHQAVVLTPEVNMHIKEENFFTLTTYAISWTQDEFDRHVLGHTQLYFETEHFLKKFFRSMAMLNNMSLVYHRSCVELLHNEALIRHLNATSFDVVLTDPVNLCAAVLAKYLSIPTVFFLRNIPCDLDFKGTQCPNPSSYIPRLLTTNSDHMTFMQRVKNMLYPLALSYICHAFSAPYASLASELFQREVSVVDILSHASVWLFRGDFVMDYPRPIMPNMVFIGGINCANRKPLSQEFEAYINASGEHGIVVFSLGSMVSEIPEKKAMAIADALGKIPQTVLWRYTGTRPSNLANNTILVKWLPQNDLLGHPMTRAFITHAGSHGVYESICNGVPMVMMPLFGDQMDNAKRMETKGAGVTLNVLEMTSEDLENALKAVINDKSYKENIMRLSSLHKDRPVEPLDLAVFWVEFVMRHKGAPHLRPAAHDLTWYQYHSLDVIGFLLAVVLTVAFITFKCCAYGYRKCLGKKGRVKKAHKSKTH
As to the kind of experiment: Drug metabolism assessed as human UGT1A3-mediated T-5224 hydroxyl O-glucuronide formation at 5 to 50 uM after 60 mins in presence of UDP-glucuronic acid by HPLC method. Type of data set: ADME. Conditions: recombinant enzyme, 1 h.

Consider `O=C(O)CCc1cc(C(=O)c2ccc(OC3CCCC3)cc2O)ccc1OCc1ccc2c(O)noc2c1`, for which the Drug metabolism result in data set [1] is recorded as “metabolite_detected”; in data set [2] it was “metabolite_detected”; in data set [4], “metabolite_detected”; on Cytochrome P450 2B6 it was “metabolite_not_detected”; in data set [5], “metabolite_detected”. In addition, the Vmax/Km in data set [3] worked out at 40.9 µL/min.
